A value given as a limit tells only on which side of the number the result lay.

Data set [1] is described as follows: Drug metabolism in Sprague-Dawley rat hepatocytes assessed as amide hydrolysis at 1 to 10 uM by LC-MS analysis. It is filed as ADME, cell-based, Hepatocyte. The essentials: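 Hepatocytes at 1 × 10^6 cells/ml in William's medium incubated at 37°C with gentle shaking under 5% CO2. Substrate was at […]. Metabolites were analysed by LC-MS.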
Data set [2] relates to Rattus norvegicus. As to the kind of experiment: Toxicity in Wistar Hannover rat kidney assessed as crystals in urine at 76 to 230 umol/kg, po qd administered for 7 days measured on day 7 by hematoxylin/eosin staining-based light microscopic analysis. The settings on record: in vivo, 168 h. Format: organism-based.
The nature of data set [3]: Cmax in Sprague-Dawley rat at 70 umol/kg, po qd administered for 7 days measured on day 7. Format: ADME, organism-based. Set-up: dose 70 umol/kg, route oral. The settings on record: in vivo. In short, it runs like this:
(§1)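 Toxicity study 2: 2 female satellite rats per dose group. Dosing was once daily by oral gavage (10 ml/kg) for 7 days. Tail-vein EDTA blood was taken at 2, 4, 6, 7 and 24 h on day 1 and on day 7, then chilled and centrifuged to plasma. Parent and M1 were quantified by LC-MS/MS, with M1 measured in negative electrospray mode.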

Data set [4] is described as follows: Cmax in Sprague-Dawley rat at 200 umol/kg, po qd administered for 7 days measured on day 7. The settings on record: in vivo. Details: dose 200 umol/kg, route oral. It is filed as ADME, organism-based. In short, it runs like this:
as §1

Data set [5] in a line: AUC (0 to 24 hrs) in Sprague-Dawley rat at 70 umol/kg, po qd administered for 7 days measured on day 7. It is filed as ADME, organism-based. Set-up: time < 24 hr, dose 70 umol/kg, route oral. The settings on record: plasma. In short, it runs like this: as §1
The nature of data set [6]: AUC (0 to 24 hrs) in Sprague-Dawley rat at 200 umol/kg, po qd administered for 7 days measured on day 7. Details: dose 200 umol/kg, time < 24 hr, route oral. Particulars: plasma. Format: ADME, organism-based. In short, it runs like this:
as §1

In data set [7] the test system is Rattus norvegicus. As to the kind of experiment: Toxicity in Wistar Hannover rat kidney assessed as increase in plasma urea level at >= 500 to 1000 umol/kg, po qd administered for 7 days measured on day 7. It is filed as organism-based. Particulars: in vivo, 168 h. The essentials: (§2)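 Wistar Hannover rats, about 8 weeks old, were acclimatized about 2 weeks and randomized by body weight. Dosing was by oral gavage (10 ml/kg) once daily for 7 days, with vehicle controls. At the end of dosing, plasma (lithium heparin) was taken from the orbital plexus under isoflurane/oxygen anaesthesia, and urea and creatinine were measured.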

For data set [8], the system named is Rattus norvegicus. As to the kind of experiment: Toxicity in Wistar Hannover rat kidney assessed as increase in plasma creatinine level at >= 500 to 1000 umol/kg, po qd administered for 7 days measured on day 7. Format: organism-based. Particulars: in vivo, 168 h. In short, it runs like this: as §2
Data set [9] in a line: Cmax in Wistar Hannover rat at 70 umol/kg, po qd measured on day 1. The settings on record: in vivo.
Data set [10] in a line: Cmax in Wistar Hannover rat at 200 umol/kg, po qd measured on day 1. The settings on record: in vivo.
Data set [11] in a line: AUC (0 to 24 hrs) in Wistar Hannover rat at 70 umol/kg, po qd measured on day 1. The settings on record: plasma.
Data set [12] in a line: AUC (0 to 24 hrs) in Wistar Hannover rat at 200 umol/kg, po qd measured on day 1. Particulars: plasma.
Data set [13] has as its system Rattus norvegicus. As to the kind of experiment: Toxicity in Wistar Hannover rat kidney assessed as pathophysiological changes at 70 to 500 umol/kg, po qd administered for 7 days measured on day 7. Particulars: in vivo, 168 h.
Data set [14] concerns the target T1, Prostaglandin E synthase (Homo sapiens, UniProt O14684).
T1 sequence (O14684 whole entry): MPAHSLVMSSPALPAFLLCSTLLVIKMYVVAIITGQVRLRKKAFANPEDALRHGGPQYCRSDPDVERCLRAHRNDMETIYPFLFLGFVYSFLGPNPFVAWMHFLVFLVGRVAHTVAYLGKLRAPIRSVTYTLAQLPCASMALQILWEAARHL
As to the kind of experiment: Inhibition of human mPGES-1 by whole blood assay.

The nature of data set [15]: Cmax in Sprague-Dawley rat at 170 umol/kg, po qd administered for 7 days measured on day 7. Format: ADME, organism-based. Set-up: dose 170 umol/kg, route oral. The settings on record: in vivo. In short, it runs like this:
as §1

A short description of data set [16]: Cmax in Sprague-Dawley rat at 500 umol/kg, po qd administered for 7 days measured on day 7. It is filed as ADME, organism-based. Details: dose 500 umol/kg, route oral. Particulars: in vivo. In short, it runs like this:
as §1

Data set [17] is described as follows: AUC (0 to 24 hrs) in Sprague-Dawley rat at 170 umol/kg, po qd administered for 7 days measured on day 7. It is filed as ADME, organism-based. Details: time < 24 hr, dose 170 umol/kg, route oral. The settings on record: plasma. In short, it runs like this:
as §1

Data set [18] is described as follows: AUC (0 to 24 hrs) in Sprague-Dawley rat at 500 umol/kg, po qd administered for 7 days measured on day 7. The settings on record: plasma. Details: dose 500 umol/kg, time < 24 hr, route oral. It is filed as ADME, organism-based. The essentials:
as §1

Data set [19] relates to Rattus norvegicus. As to the kind of experiment: Toxicity in Wistar Hannover rat kidney assessed as crystals in urine at 500 umol/kg, po qd administered for 7 days measured on day 7. Format: organism-based. Particulars: in vivo, 168 h.
Data set [20] is described as follows: Cmax in Wistar Hannover rat at 170 umol/kg, po qd measured on day 1. Particulars: in vivo.
The nature of data set [21]: Cmax in Wistar Hannover rat at 500 umol/kg, po qd measured on day 1. The settings on record: in vivo.
Data set [22] is described as follows: AUC (0 to 24 hrs) in Wistar Hannover rat at 170 umol/kg, po qd measured on day 1. The settings on record: plasma.
Data set [23] is described as follows: AUC (0 to 24 hrs) in Wistar Hannover rat at 500 umol/kg, po qd measured on day 1. The settings on record: plasma.
Data set [24] relates to Hepatocyte. As to the kind of experiment: Drug level in Sprague-Dawley rat hepatocytes treated with AZ'7847 at 1 to 10 uM by LC-MS analysis. It is filed as ADME, cell-based. In short, it runs like this: (§3)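 Metabolic profiling in rat hepatocytes at 1 × 10^6 cells/ml in William's medium, shaken gently at 37°C under 5% CO2. Substrate was tested at two concentrations (1 and 10). For radio detection, a 14C-labelled substrate was separated on an Atlantis T3 column (1 ml/min) with a 1:20 split to the MS and a flow scintillation monitor.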

The subject of data set [25] is Hepatocyte. As to the kind of experiment: Drug level in Sprague-Dawley rat hepatocytes treated with AZ'7847 at 1 to 10 uM by radio monitoring method. It is filed as ADME, cell-based. The essentials:
as §3

Data set [26] relates to Rattus norvegicus. As to the kind of experiment: Drug level in Wistar Hannover rat treated with [14C]-AZ'7847 at 500 umol/kg, po qd administered for 7 days measured on day 7 by radio monitoring method. The settings on record: in vivo, 168 h. Format: ADME, organism-based.

Turning to `COc1cc(C(=O)NS(=O)(=O)c2ccccc2S(N)(=O)=O)ccc1C#CC1CC1`, the Drug metabolism result in data set [1] was “metabolite_not_detected”. Moreover, the Activity entry in data set [2], in data set [7], in [8] and in [13] was “Non-toxic” throughout. Besides, the Cmax in data set [3] stood at 50 µM; in data set [4], 110 µM; in data set [9], 50 µM; in data set [10], 90 µM. The AUC at 24 h in data set [5] came to 550 µM·h; in data set [6] it was 1070 µM·h. In addition, the AUC(0-t) at 24 h came out at 610 µM·h in data set [11] and 970 µM·h in data set [12].
As for `CC(C)C#Cc1ccc(C(=O)NS(=O)(=O)c2ccccc2S(N)(=O)=O)cc1OCCC(F)(F)F`, the Drug metabolism result in [1] is “metabolite_not_detected”. This compound gave an IC50 in data set [14] of over 2000 nM. For the same compound, the Cmax in [15] turned out to be 190 µM; in data set [16], 320 µM; in data set [20] it was 170 µM; in [21], 300 µM. In addition, the AUC at 24 h came out at 1600 µM·h in [17] and 3010 µM·h in data set [18]. Further, the Activity result in [7] is “Non-toxic”; in data set [8] it was “Non-toxic”; in data set [19] it was “Toxic”; in data set [13], “Non-toxic”. For the same compound, the AUC(0-t) at 24 h is 1260 µM·h in [22] and 3410 µM·h in data set [23].
Regarding `O=[14C](O)c1ccc(C#Cc2ccccc2)cc1`, the Drug metabolism result in data set [24], in [25] and in data set [26] was “metabolite_detected” throughout.

As a reminder, the Cmax is the maximum level reached in the sampled fluid or tissue. For orientation: AUC means the area under the concentration-time curve, a measure of exposure. Read a low AUC as less exposure. Usually AUC(0-t) stands for the area under the concentration-time curve up to a stated or last time point. Broadly, the IC50 is the midpoint of a concentration-inhibition curve.

(Values after ChEMBL document CHEMBL3526126, “Amide hydrolysis of a novel chemical series of microsomal prostaglandin E synthase-1 inhibitors induces kidney toxicity in the rat” (Drug Metab Dispos, 2013).)
